Test [1] relates to Scedosporium apiospermum. In words: Antifungal activity against Scedosporium apiospermum CBS 117407 infected in immunosuppressed OF1 mouse assessed as reduction in brain fungal burden at 20 mg/kg, po BID administered 24 hrs postinfection for 10 days measured after 20 days. In kind it is functional, organism-based. Also noted: dose 20 mg/kg.
Test [2] relates to Scedosporium aurantiacum. Description: Antifungal activity against Scedosporium aurantiacum CBS 116910 infected in immunosuppressed OF1 mouse assessed as reduction in kidney fungal burden at 10 mg/kg, po BID administered 24 hrs postinfection for 10 days measured after 20 days. In kind it is functional, organism-based. Also noted: dose 10 mg/kg.
In test [3] the test system is Scedosporium aurantiacum. In words: Antifungal activity against Scedosporium aurantiacum IHEM 15458 infected in immunosuppressed OF1 mouse assessed as reduction in kidney fungal burden at 10 mg/kg, po BID administered 24 hrs postinfection for 10 days measured after 20 days. In kind it is functional, organism-based. Further details: dose 10 mg/kg.
Test [4] has as its system Scedosporium boydii. In words: Antifungal activity against Scedosporium boydii FMR 6694 infected in immunosuppressed OF1 mouse assessed as reduction in kidney fungal burden at 20 mg/kg, po BID administered 24 hrs postinfection for 10 days measured after 20 days. In kind it is functional, organism-based. Also noted: dose 20 mg/kg.
Test [5] has as its system Scedosporium boydii. In words: Antifungal activity against Scedosporium boydii FMR 8627 infected in immunosuppressed OF1 mouse assessed as reduction in kidney fungal burden at 20 mg/kg, po BID administered 24 hrs postinfection for 10 days measured after 20 days. Also noted: dose 20 mg/kg. In kind it is functional, organism-based.
The test system of test [6] is Scedosporium apiospermum. Description: Antifungal activity against Scedosporium apiospermum CBS 117407 infected in immunosuppressed OF1 mouse assessed as reduction in brain fungal burden at 40 mg/kg, po BID administered 24 hrs postinfection for 10 days measured after 20 days. Further details: dose 40 mg/kg. Type of test: functional, organism-based.
In test [7] the test system is Scedosporium boydii. In words: Antifungal activity against Scedosporium boydii FMR 6694 infected in immunosuppressed OF1 mouse assessed as prolonged survival of mouse at 10 mg/kg, po BID administered 24 hrs postinfection for 10 days measured after 20 days. Also noted: dose 10 mg/kg. In kind it is functional, organism-based. The method, boiled down:
(§1)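 Male OF1 mice, groups of 10, immunosuppressed 1 day before infection with cyclophosphamide 200 mg/kg i.p. plus 5-fluorouracil 150 mg/kg i.v. Infected i.v. via tail vein with 1 × 10^4 CFU in 0.2 ml saline. Oral treatment began 24 h post-challenge for 10 days. Mice checked daily for 20 days. Survival by Kaplan-Meier, compared by log rank test.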

The subject of test [8] is Scedosporium boydii. In words: Antifungal activity against Scedosporium boydii FMR 8627 by broth dilution method. In kind it is functional. On the technique in general: Broth dilution looks for growth in wells or tubes with falling amounts of substance.
Test [9] relates to Scedosporium apiospermum. In words: Antifungal activity against Scedosporium apiospermum CBS 117407 infected in immunosuppressed OF1 mouse assessed as reduction in kidney fungal burden at 10 mg/kg, po BID administered 24 hrs postinfection for 10 days measured after 20 days. Further details: dose 10 mg/kg. In kind it is functional, organism-based.
The subject of test [10] is Scedosporium boydii. In words: Antifungal activity against Scedosporium boydii FMR 6694 infected in immunosuppressed OF1 mouse assessed as reduction in brain fungal burden at 20 mg/kg, po BID administered 24 hrs postinfection for 10 days measured after 20 days. In kind it is functional, organism-based. Further details: dose 20 mg/kg.
For test [11], the system named is Scedosporium boydii. Description: Antifungal activity against Scedosporium boydii FMR 8627 infected in immunosuppressed OF1 mouse assessed as reduction in kidney fungal burden at 10 mg/kg, po BID administered 24 hrs postinfection for 10 days measured after 20 days. Type of test: functional, organism-based. Also noted: dose 10 mg/kg.
Test [12] in a line: Antifungal activity against Scedosporium aurantiacum CBS 116910 infected in immunosuppressed OF1 mouse assessed as prolonged survival of mouse at 10 mg/kg, po BID administered 24 hrs postinfection for 10 days measured after 20 days. Type of test: functional, organism-based. Also noted: dose 10 mg/kg. The method, boiled down: as §1
Test [13] deals with Scedosporium aurantiacum. Description: Antifungal activity against Scedosporium aurantiacum IHEM 15458 infected in immunosuppressed OF1 mouse assessed as reduction in kidney fungal burden at 20 mg/kg, po BID administered 24 hrs postinfection for 10 days measured after 20 days. Type of test: functional, organism-based. Further details: dose 20 mg/kg.
In test [14] the test system is Scedosporium boydii. In words: Antifungal activity against Scedosporium boydii FMR 6694 infected in immunosuppressed OF1 mouse assessed as prolonged survival of mouse at 20 mg/kg, po BID administered 24 hrs postinfection for 10 days measured after 20 days. Type of test: functional, organism-based. Also noted: dose 20 mg/kg. The method, boiled down:
as §1

Structures are written as SMILES. ≈ marks a conversion by molar mass, not a printed value. Calls of active or inactive are those of the source. The rule behind the calls is not given here.

Turning to `CC[C@@H]([C@H](C)O)n1ncn(-c2ccc(N3CCN(c4ccc(OC[C@@H]5CO[C@@](Cn6cncn6)(c6ccc(F)cc6F)C5)cc4)CC3)cc2)c1=O` [POSACONAZOLE], the result in the test on Scedosporium apiospermum [1], in the test on Scedosporium aurantiacum [2], with Scedosporium aurantiacum [3], in the test on Scedosporium boydii [5], with Scedosporium apiospermum [6] and in the test with Scedosporium boydii [7] was Active. Further, the outcome (in the test on Scedosporium apiospermum [9]; in the test on Scedosporium boydii [11]; in [12]; with Scedosporium aurantiacum [13]; in the test on Scedosporium boydii [14]) was Active. Also, the result in the test with Scedosporium boydii [4] and in the test with Scedosporium boydii [10] was inactive. Besides, it took 1 µg/mL (≈ 1.43 µM) to inhibit growth in the test on Scedosporium boydii [8] (MIC).

(Values after ChEMBL document CHEMBL1649314, “Experimental murine scedosporiosis: histopathology and azole treatment” (2010).)
